Our source for the Ki and inhibition values is ChEMBL document CHEMBL1955785, “SAR and biological evaluation of 3-azabicyclo[3.1.0]hexane derivatives as μ opioid ligands” (Bioorg Med Chem Lett, 2012).

Each structure is given as a SMILES string.

The target in assay [1] is T1, Mu-type opioid receptor (Homo sapiens, UniProt P35372). As to the kind of experiment: Antagonist activity at human mu opioid receptor by GTP-gamma S binding assay.
The target in assay [2] is Mu-type opioid receptor (Cavia porcellus) (UniProt P97266). As to the kind of experiment: Antagonist activity at mu opioid receptor in guinea pig longitudinal muscle myenteric plexus assessed as inhibition of DAMGO-induced twitch tension at 1 uM after 10 mins. It counts as functional. Put shortly:
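Isolated guinea-pig myenteric plexus-longitudinal muscle was stimulated electrically at 0.1 Hz with a 1 ms pulse width at supramaximal voltage, then washed and rested for 20 min. Kappa antagonist nor-binaltorphimine (1 µM, 10 min) and captopril (1 µM) were added. Test compound was added once twitches plateaued, and 10 min later a cumulative DAMGO dose response was built (3 min contact, 1 min recording per concentration).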

A short description of assay [3]: Displacement of [3H]DAMGO from mu opioid receptor in dog brain after 90 mins by scintillation counting. Further details: species or system Canis lupus familiaris.
Assay [4] is described as follows: Displacement of [3H]U-69,593 from kappa opioid receptor in dog brain after 90 mins by scintillation counting. Further details: species or system Canis lupus familiaris.
A short description of assay [5]: Displacement of [3H]DPDPE from delta opioid receptor in dog brain after 90 mins by scintillation counting. On the set-up: species or system Canis lupus familiaris.
The target in assay [6] is T1, Mu-type opioid receptor. The assay is described as follows: Displacement of [3H]DAMGO from human mu opioid receptor. In short, it runs like this: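 Human μ receptor filter-binding assay using [3H]DAMGO as the radioligand; Ki derived from displacement.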

Sequence of Mu-type opioid receptor (Cavia porcellus) (P97266 whole entry): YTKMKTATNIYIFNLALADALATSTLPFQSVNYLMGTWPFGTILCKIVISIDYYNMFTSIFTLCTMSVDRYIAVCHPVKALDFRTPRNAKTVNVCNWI
T1 sequence (P35372 whole entry): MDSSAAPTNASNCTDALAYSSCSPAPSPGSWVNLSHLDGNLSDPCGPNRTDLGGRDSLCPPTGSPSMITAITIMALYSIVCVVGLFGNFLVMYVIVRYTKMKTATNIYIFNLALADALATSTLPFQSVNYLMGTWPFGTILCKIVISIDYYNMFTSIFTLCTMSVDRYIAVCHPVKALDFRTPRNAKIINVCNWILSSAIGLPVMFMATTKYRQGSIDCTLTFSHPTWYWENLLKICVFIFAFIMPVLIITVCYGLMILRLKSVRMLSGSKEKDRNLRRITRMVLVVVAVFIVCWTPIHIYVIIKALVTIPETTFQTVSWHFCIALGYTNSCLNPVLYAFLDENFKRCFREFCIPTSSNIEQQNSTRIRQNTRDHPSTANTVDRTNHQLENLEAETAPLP

Turning to `C[C@]1(c2cccc(NS(C)(=O)=O)c2)[C@@H]2CN(CCCc3ccccc3)C[C@@H]21`, the Ki came out at 3.5 nM in assay [1], 4.1 nM in assay [3], 94 nM in assay [4] and 183 nM in assay [5]. Besides, the inhibition in assay [2] was below 10%.

Regarding `CCCCCCN1C[C@@H]2[C@H](C1)[C@@]2(CC)c1cccc(NS(C)(=O)=O)c1`, the values for the Ki in assay [3], in assay [4] and in assay [5] were 50 nM, 1340 nM and above 10000 nM, respectively.

In the case of `CC[C@]1(c2cccc(NS(C)(=O)=O)c2)[C@@H]2CN(CC(O)Cc3ccccc3)C[C@@H]21` (stereo not given in full), the Ki in assay [1] worked out at 2.5 nM; in assay [6], 6.6 nM; in assay [3] it was 2.6 nM; in assay [4], 70 nM; in assay [5] it was 595 nM.

As to `CCCCCCN1C[C@@H]2[C@H](C1)[C@]2(c1cccc(NS(C)(=O)=O)c1)C(C)C`, the inhibition in assay [2] is 32%. The values for the Ki in assay [3], in assay [4] and in assay [5] were 3 nM, 48 nM and 308 nM, respectively.

As to `CCCCCCN1C[C@@H]2[C@H](C1)[C@@]2(C)c1cccc(NS(=O)(=O)CCOC)c1`, in assay [2], the inhibition was above 10%. The Ki in assay [3] was determined as 10 nM; in assay [4], 172 nM; in assay [5] it was 464 nM.

As for `CCCCCCN1C[C@@H]2[C@H](C1)[C@@]2(C)c1cccc(NS(=O)(=O)CCC)c1`, the inhibitory constant (Ki) in assay [3] is 104 nM; in assay [4], 1330 nM; in assay [5], above 10000 nM.

Consider `CCS(=O)(=O)Nc1cccc([C@@]2(C)[C@@H]3CN(CCCc4ccccc4)C[C@@H]32)c1`, for which the Ki in assay [3] stood at 37 nM; in assay [4], 219 nM; in assay [5], 2900 nM.

In the case of `CCCCCCN1C[C@@H]2[C@H](C1)[C@@]2(CCC)c1cccc(NS(C)(=O)=O)c1`, the inhibition in assay [2] was below 10%. Moreover, the Ki was found to be 10 nM in assay [3], 328 nM in assay [4] and 66 nM in assay [5].

With `C[C@]1(c2cccc(NS(C)(=O)=O)c2)[C@@H]2CN(CC3Cc4ccccc4C3)C[C@@H]21`, the inhibition constant Ki in assay [1] turned out to be 0.3 nM; in assay [6], 0.81 nM; in assay [3], 0.55 nM; in assay [4] it was 51 nM; in assay [5], 384 nM. Further, the inhibition in assay [2] was below 10%.

With `CCCCCCN1C[C@@H]2[C@H](C1)[C@@]2(C)c1cccc(NS(C)(=O)=O)c1`, the inhibition in assay [2] was below 10%. Besides, the Ki was 14 nM in assay [3], 270 nM in assay [4] and 869 nM in assay [5].

With `CCCCCCN1C[C@@H]2[C@H](C1)[C@@]2(C)c1cccc(NS(=O)(=O)c2cccnc2)c1`, the Ki in assay [3] is 71 nM; in assay [4] it was 1530 nM; in assay [5], above 10000 nM.

Regarding `CCCCCCN1C[C@@H]2[C@H](C1)[C@@]2(C)c1cccc(NS(=O)(=O)C(C)C)c1`, the inhibition in assay [2] turned out to be 18%. The values for the Ki in assay [3], in assay [4] and in assay [5] were 14 nM, 791 nM and 1580 nM, respectively.

Turning to `CC[C@]1(c2cccc(NS(C)(=O)=O)c2)[C@@H]2CN(CC3Cc4ccccc4C3)C[C@@H]21`, the results for the inhibition constant (Ki) in assay [3], in assay [4] and in assay [5] were 0.2 nM, 22 nM and 29 nM, respectively.

Consider `CC[C@]1(c2cccc(NS(C)(=O)=O)c2)[C@@H]2CN(CC3Cc4ccccc4C3O)C[C@@H]21` (stereo not given in full), for which the Ki turned out to be 0.08 nM in assay [1]; 0.1 nM in assay [6]; 0.07 nM in assay [3]; 4.5 nM in assay [4]; 19 nM in assay [5].

Take `CC[C@]1(c2cccc(NS(C)(=O)=O)c2)[C@@H]2CN(CCCc3ccccc3)C[C@@H]21`: the inhibition in assay [2] was below 10%. The Ki worked out at 1.5 nM in assay [3], 67 nM in assay [4] and 79 nM in assay [5].
